Assay results reported in ChEMBL document CHEMBL4765235, “Discovery of N-[Bis(4-methoxyphenyl)methyl]-4-hydroxy-2-(pyridazin-3-yl)pyrimidine-5-carboxamide (MK-8617), an Orally Active Pan-Inhibitor of Hypoxia-Inducible Factor Prolyl Hydroxylase 1-3 (HIF PHD1-3) for the Treatment of Anemia” (J Med Chem, 2016).
Active and inactive are the calls of the source. No cut-off for these calls is given here.

Tests used:
[1] = Toxicity in Sprague-Dawley rat assessed as change in hemoglobin levels at 1.5 mg/kg, po QD administered for 4 weeks and measured post last dose; assay type: organism-based; conditions: in vivo, 672 h
Rattus norvegicus [2] = organism: Rattus norvegicus; conditions: Sprague-Dawley, dose 15.0 mg/kg
Cytochrome P450 2C19 = Cytochrome P450 2C19 (Homo sapiens, UniProt P33261); assay: Inhibition of CYP2C19 (unknown origin); assay type: ADME
[3] = Protein binding in rhesus monkey plasma assessed as unbound fraction at 1 mg/kg, po or 0.5 mg/kg, iv; assay type: ADME, organism-based, Macaca mulatta; conditions: read-out: PPB
[4] = Plasma clearance in rat at 2 mg/kg, po or 1 mg/kg, iv; assay type: ADME, organism-based
[5] = Volume of distribution at steady state in dog at 1 mg/kg, po or 0.5 mg/kg, iv; assay type: ADME, organism-based, Canis lupus familiaris; conditions: in vivo, read-out: Vdss
How it was run: (§1)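 Dog and rhesus monkey dosed 1 mg/kg po and 0.5 mg/kg iv. The iv vehicle was PEG200:12%HPCD:water (30:12:58 v/v/v); the po vehicle was Imwitor:Tween (1:1 w/w). Clearance was measured in plasma. Protein binding was measured in 100% serum.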

[6] = Metabolic stability in human liver microsomes assessed as metabolic turnover at 10 uM measured after 60 mins in presence of NADPH; assay type: ADME, Microsome; conditions: read-out: Drug metabolism
[7] = Drug recovery in fasted bile-duct cannulated Sprague-Dawley rat bile assessed as metabolically unchanged parent compound at 5 mg/kg, po using [3H]-labeled compound measured after 48 hrs; assay type: ADME, organism-based; conditions: in vivo
[8] = In vivo inhibition of HIF-PHD2 in iv dosed C57BL/6 mouse assessed as minimum effective dose causing increase in serum erythropoietin levels measured after 4 hrs; assay type: functional; conditions: C57BL/6, iv, read-out: MED
How it was run: (§2)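 Mouse pharmacodynamic EPO assay (MoPED). Compound dosed iv; serum EPO measured 4 hr after dosing and reported in pg/mL. Minimum effective dose is the lowest dose giving EPO elevation.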

[9] = Drug recovery in fasted bile-duct cannulated Sprague-Dawley rat feces at 5 mg/kg, po using [3H]-labeled compound measured after 48 hrs; assay type: ADME, organism-based; conditions: in vivo
[10] = Volume of distribution at steady state in rat at 2 mg/kg, po or 1 mg/kg, iv; assay type: ADME, organism-based; conditions: in vivo, read-out: Vdss
[11] = Drug metabolism in rat liver microsomes assessed as O-demethylated metabolite formation; assay type: ADME, Microsome
Cytochrome P450 2C9 = Cytochrome P450 2C9 (Homo sapiens, UniProt P11712); assay: Inhibition of CYP2C9 (unknown origin); assay type: ADME
[12] = Blood clearance in C57BL/6J mouse at 1 mg/kg, po or 0.5 mg/kg, iv; assay type: ADME, organism-based; conditions: whole blood
How it was run: (§3)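 Single-dose PK at 1 mg/kg po and 0.5 mg/kg iv. Mouse clearance is from blood; dog and rhesus clearance is from plasma. Mouse vehicle, both routes: DMSO:PEG400:water (5:40:55, v/v/v). Dog and monkey iv vehicle: PEG200:12%HPCD:water (30:12:58 v/v/v). Dog and monkey po vehicle: Imwitor:Tween (1:1 w/w).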

[13] = In vivo inhibition of HIF-PHD2 in C57BL/6 mouse assessed as serum erythropoietin level at 50 mg/kg, iv measured after 4 hrs; assay type: functional; how it was run: as §2
[14] = Plasma clearance in dog at 1 mg/kg, po or 0.5 mg/kg, iv; assay type: ADME, organism-based, Canis lupus familiaris; how it was run: as §1
[15] = target: Hypoxia-inducible factor 1-alpha inhibitor (Homo sapiens) (UniProt Q9NWT6); assay: Inhibition of FIH (unknown origin) using 2-oxoglutarate and biotinyl-SMDESGLPQLTSYDAEVNAPIQGSRNLLQGEELLR CAD peptide as substrate preincubated for 10 mins followed by substrate addition and measured after 1 hr by RapidFire Mass spectrometry
[16] = Half life in C57BL/6J mouse at 1 mg/kg, po or 0.5 mg/kg, iv; assay type: ADME, organism-based; conditions: in vivo; how it was run: as §3
[17] = Protein binding in dog plasma assessed as unbound fraction at 1 mg/kg, po or 0.5 mg/kg, iv; assay type: ADME, organism-based, Canis lupus familiaris; conditions: read-out: PPB
[18] = Drug recovery in fasted bile-duct cannulated Sprague-Dawley rat urine at 5 mg/kg, po using [3H]-labeled compound measured after 48 hrs; assay type: ADME, organism-based; conditions: in vivo
[19] = Drug recovery in fasted bile-duct cannulated Sprague-Dawley rat feces assessed as metabolically unchanged parent compound by measuring radioactivity at 5 mg/kg, po using [3H]-labeled compound measured after 48 hrs; assay type: ADME, organism-based; conditions: in vivo
[20] = Oral bioavailability in dog at 1 mg/kg; assay type: ADME, organism-based, Canis lupus familiaris; conditions: in vivo; how it was run: as §1
Prolyl hydroxylase EGLN2 = Prolyl hydroxylase EGLN2 (Homo sapiens, UniProt Q96KS0); assay: Inhibition of FLAG-tagged full-length HIF-PHD1 (unknown origin) expressed in baculovirus infected Sf9 cells using 2-oxoglutarate and HIF1alpha biotinyl-DLDLEMLAPYIPMDDDFQL as peptide substrates preincubated for 30 mins followed by substrate addition and measured after 2 hrs by LANCE assay
[21] = In vivo inhibition of HIF-PHD2 in C57BL/6 mouse assessed as serum erythropoietin level at 100 mg/kg, iv measured after 4 hrs; assay type: functional; how it was run: as §2
[22] = Drug metabolism in human liver microsomes assessed as O-demethylated metabolite formation; assay type: ADME, Microsome
[23] = Cmax in rat at 2 mg/kg, po or 1 mg/kg, iv; assay type: ADME, organism-based; parameters: dose 2 mg/kg; conditions: in vivo
[24] = Drug metabolism in dog liver microsomes assessed as O-demethylated metabolite formation; assay type: ADME, Canis lupus familiaris, Microsome
[25] = Half life in dog at 1 mg/kg, po or 0.5 mg/kg, iv; assay type: ADME, organism-based, Canis lupus familiaris; conditions: in vivo; how it was run: as §3
[26] = Cmax in C57BL/6J mouse at 1 mg/kg, po or 0.5 mg/kg, iv; assay type: ADME, organism-based; parameters: dose 1 mg/kg; conditions: in vivo; how it was run: as §3
Rattus norvegicus [27] = organism: Rattus norvegicus; conditions: Sprague-Dawley, dose 5-15 mg/kg
[28] = Metabolic stability in rat liver microsomes assessed as metabolic turnover at 10 uM measured after 60 mins in presence of NADPH; assay type: ADME, Microsome; conditions: read-out: Drug metabolism
How it was run: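 Tritiated compound incubated with rat or monkey liver microsomes supplemented with NADPH; metabolic turnover monitored.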

Prolyl hydroxylase EGLN3 = Prolyl hydroxylase EGLN3 (Homo sapiens, UniProt Q9H6Z9); assay: Inhibition of FLAG-tagged full-length HIF-PHD3 (unknown origin) expressed in baculovirus infected Sf9 cells using 2-oxoglutarate and HIF1alpha biotinyl-DLDLEMLAPYIPMDDDFQL as peptide substrates preincubated for 30 mins followed by substrate addition and measured after 2 hrs by LANCE assay
[29] = Toxicity in Sprague-Dawley rat assessed as change in hemoglobin levels at 15 mg/kg, po QD administered for 4 weeks and measured post last dose; assay type: organism-based; conditions: in vivo, 672 h
[30] = In vivo inhibition of HIF-PHD2 in C57BL/6 mouse assessed as serum erythropoietin level at 1.5 mg/kg, iv measured after 4 hrs; assay type: functional; how it was run: as §2
[31] = Drug recovery in fasted bile-duct cannulated Sprague-Dawley rat bile at 5 mg/kg, po using [3H]-labeled compound measured after 48 hrs; assay type: ADME, organism-based; conditions: in vivo
[32] = Cmax in dog at 1 mg/kg, po or 0.5 mg/kg, iv; assay type: ADME, organism-based, Canis lupus familiaris; parameters: dose 1 mg/kg; conditions: in vivo; how it was run: as §3
Cytochrome P450 2D6 = Cytochrome P450 2D6 (Homo sapiens, UniProt P10635); assay: Inhibition of CYP2D6 (unknown origin); assay type: ADME
[33] = Cmax in Sprague-Dawley rat at 15 mg/kg, po administered as single dose measured at 6 hrs; assay type: ADME, organism-based; parameters: route oral, time 6 hrs, dose 15 mg/kg; conditions: in vivo

Sequence of Cytochrome P450 2C19 (P33261 whole entry): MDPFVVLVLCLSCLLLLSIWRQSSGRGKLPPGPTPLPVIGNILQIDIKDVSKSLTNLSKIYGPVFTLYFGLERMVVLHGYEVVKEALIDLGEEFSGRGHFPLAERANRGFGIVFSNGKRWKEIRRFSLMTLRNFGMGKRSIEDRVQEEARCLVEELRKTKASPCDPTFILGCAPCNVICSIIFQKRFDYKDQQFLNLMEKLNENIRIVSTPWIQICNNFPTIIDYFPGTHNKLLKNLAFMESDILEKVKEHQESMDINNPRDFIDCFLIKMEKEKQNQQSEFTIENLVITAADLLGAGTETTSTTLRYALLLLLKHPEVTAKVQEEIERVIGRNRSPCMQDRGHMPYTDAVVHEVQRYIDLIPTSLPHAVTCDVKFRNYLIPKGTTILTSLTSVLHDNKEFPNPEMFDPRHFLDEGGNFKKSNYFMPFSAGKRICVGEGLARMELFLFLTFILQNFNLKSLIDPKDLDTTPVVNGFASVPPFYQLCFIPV
Sequence of Cytochrome P450 2C9 (P11712 whole entry): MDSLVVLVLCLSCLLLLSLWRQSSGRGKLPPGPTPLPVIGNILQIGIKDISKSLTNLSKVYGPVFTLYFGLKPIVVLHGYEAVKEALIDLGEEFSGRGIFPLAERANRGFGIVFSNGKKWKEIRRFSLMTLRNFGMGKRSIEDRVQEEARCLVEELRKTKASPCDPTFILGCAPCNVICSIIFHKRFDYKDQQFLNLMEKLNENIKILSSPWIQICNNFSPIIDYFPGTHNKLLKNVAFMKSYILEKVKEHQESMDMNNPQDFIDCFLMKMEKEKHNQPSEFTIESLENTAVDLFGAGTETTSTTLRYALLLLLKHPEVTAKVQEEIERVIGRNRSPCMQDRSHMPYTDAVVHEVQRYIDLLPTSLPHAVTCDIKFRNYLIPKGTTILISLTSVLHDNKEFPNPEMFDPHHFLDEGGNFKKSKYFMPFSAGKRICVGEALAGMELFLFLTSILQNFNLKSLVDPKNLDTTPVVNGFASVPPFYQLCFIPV
Sequence of Prolyl hydroxylase EGLN2 (Q96KS0 whole entry): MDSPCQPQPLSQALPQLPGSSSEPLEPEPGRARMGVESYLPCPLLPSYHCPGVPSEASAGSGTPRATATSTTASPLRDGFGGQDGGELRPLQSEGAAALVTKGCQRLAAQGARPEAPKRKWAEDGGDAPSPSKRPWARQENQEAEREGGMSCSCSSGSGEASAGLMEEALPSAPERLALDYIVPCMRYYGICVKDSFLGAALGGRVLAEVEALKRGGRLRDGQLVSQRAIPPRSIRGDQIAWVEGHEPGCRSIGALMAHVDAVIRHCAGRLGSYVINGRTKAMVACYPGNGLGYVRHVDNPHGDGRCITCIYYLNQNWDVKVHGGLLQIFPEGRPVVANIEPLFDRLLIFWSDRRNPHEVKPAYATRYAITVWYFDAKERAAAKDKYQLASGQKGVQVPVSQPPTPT
Sequence of Cytochrome P450 2D6 (P10635 whole entry): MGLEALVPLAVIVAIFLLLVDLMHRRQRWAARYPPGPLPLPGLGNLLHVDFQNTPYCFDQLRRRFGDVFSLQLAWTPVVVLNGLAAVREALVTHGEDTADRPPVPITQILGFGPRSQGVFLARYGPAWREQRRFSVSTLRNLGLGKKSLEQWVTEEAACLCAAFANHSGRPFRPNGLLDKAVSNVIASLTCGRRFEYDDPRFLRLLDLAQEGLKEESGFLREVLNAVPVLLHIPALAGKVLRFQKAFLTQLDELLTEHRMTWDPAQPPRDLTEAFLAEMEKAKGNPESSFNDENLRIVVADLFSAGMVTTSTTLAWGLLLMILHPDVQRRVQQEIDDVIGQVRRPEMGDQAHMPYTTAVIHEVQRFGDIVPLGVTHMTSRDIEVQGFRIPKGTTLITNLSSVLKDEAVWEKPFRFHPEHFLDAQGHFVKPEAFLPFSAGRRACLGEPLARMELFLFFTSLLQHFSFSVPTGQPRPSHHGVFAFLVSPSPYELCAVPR
Sequence of Prolyl hydroxylase EGLN3 (Q9H6Z9 whole entry): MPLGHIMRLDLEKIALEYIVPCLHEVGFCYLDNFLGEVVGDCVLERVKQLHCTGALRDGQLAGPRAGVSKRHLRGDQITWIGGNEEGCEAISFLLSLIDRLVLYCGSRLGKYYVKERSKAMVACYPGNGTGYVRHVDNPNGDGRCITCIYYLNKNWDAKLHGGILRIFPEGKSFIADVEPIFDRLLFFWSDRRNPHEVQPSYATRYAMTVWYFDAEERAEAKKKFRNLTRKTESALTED

IC50 (Cytochrome P450 2C19): > 60 µM | fraction unbound [3]: 0.005 | clearance [4]: 0.2 mL/min/kg | Vd [5]: 0.12 L/kg | metabolised at 1 h, 10 µM [6]: 34% | Drug recovery [7]: < 10% | Drug recovery [9]: 39% | Vd [10]: 0.16 L/kg | Drug metabolism [11]: Metabolite_Detected | IC50 (Cytochrome P450 2C9): > 60 µM | clearance [12]: 0.13 mL/min/kg | clearance [14]: 0.07 mL/min/kg | IC50 [15]: 18 µM | half-life [16]: 11 h | fraction unbound [17]: 0.01 | Drug recovery [18]: 26% | Drug recovery [19]: 90% | bioavailability [20]: 71% | IC50 (Prolyl hydroxylase EGLN2): 0.001 µM | Drug metabolism [22]: Metabolite_Detected | Cmax [23]: 11 µM | Drug metabolism [24]: Metabolite_Detected | half-life [25]: 19 h | Cmax [26]: 8.4 µM | metabolised at 1 h, 10 µM [28]: < 10% | IC50 (Prolyl hydroxylase EGLN3): 0.014 µM | Drug recovery [31]: 12% | Cmax [32]: 18 µM | IC50 (Cytochrome P450 2D6): > 60 µM | Cmax [33]: 30 µM
SMILES: COc1ccc(C(NC(=O)c2cnc(-c3cccnn3)nc2O)c2ccc(OC)cc2)cc1
Activity [1]: 1 g/dL | inhibition (Rattus norvegicus [2]): Active | minimal effective dose [8]: 1.5 mg/kg | Activity [13]: 18000 pg/mL | Activity [21]: 27000 pg/mL | inhibition (Rattus norvegicus [27]): Active | Activity [29]: 7.6 g/dL | Activity [30]: 360 pg/mL
